DAGLB inh: DAGLB lipase inhibitors, primary screen, biochemical, fluorescence, HTS; Diacylglycerol lipase-beta (Homo sapiens), Q8NCG7; HEK293T DAGLB membrane lysate, EnzChek fluorogenic substrate; inhibition, % at 5.17 µM; hit rate 0.059% among 340,000; AID 504411, 2011; in the data active = inhibition above about 34%
mABHD4 FP: ABHD4 inhibitors, primary screen, biochemical, fluorescence polarization, mouse; purified mABHD4, FP-Rh probe fluorescence polarization; inhibition, % at 8.92 µM; hit rate 0.54% among 370,000; AID 720543, 2013;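 active = inhibition exceeding the mean over every tested compound plus 3 SD, cut at about 30% in these data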
Target sequence (Q8VD66 whole entry, looked up): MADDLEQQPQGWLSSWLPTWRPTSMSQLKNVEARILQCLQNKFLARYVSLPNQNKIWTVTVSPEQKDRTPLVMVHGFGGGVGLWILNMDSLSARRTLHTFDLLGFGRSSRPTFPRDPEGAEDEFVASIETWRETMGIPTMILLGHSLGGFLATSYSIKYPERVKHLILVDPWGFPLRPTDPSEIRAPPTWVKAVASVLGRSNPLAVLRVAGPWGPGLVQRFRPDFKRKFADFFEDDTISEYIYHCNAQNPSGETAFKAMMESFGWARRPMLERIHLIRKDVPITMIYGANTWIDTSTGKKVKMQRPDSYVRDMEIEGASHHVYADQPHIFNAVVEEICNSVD
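Assay system: mouse ABHD4 enzyme, wild type / Also added: fluorescent activity-based probe FP-Rh / Doses: single nominal dose of 8.92 µM, 0.89% DMSO final / Timing: 45 min compound pre-incubation plus 60 min probe step, 25 °C / Signal: FP readout, ex 525 nm / em 598 nm / Control set: S159A mutant/DMSO as 100%, compound-well median as 0%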
SIAE inh: human SIAE inhibitors, primary screen, biochemical, fluorescence polarization, FP-Rh probe, 1536-well HTS; SIAE FP-Rh probe binding; inhibition, % at 9.66 µM; hit rate 0.69% among 370,000; AID 1053197, 2014; Sialate O-acetylesterase (Homo sapiens), Q9HAT2;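 active = inhibition above a cutoff: mean of compounds within the control limits plus 3 SD of those, cut at about 17% in these data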
HTRA1 inh: HTRA1 serine protease inhibitors, primary screen, biochemical, fluorescence polarization, HTS. inhibition, % at 5.96 µM. recombinant HTRA1, FP-rhodamine activity-based probe. hit rate 0.5% among 340,000. Q92743; in the data active = inhibition above about 36%
TCR-CD3 inh: inhibitors of human TCR-CD3 interaction, primary screen, biochemical, fluorescence, TAMRA-labeled TCR probe; T-cell receptor (TCR); inhibition, % at 9.4 µM; hit rate 0.37% among 360,000; in the data active = inhibition above about 19%;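 note: recombinant mutant TCR 2C K166C tagged with TAMRA read by polarization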
SIAE inh conf: human SIAE inhibitors, retest, confirmation, biochemical, fluorescence polarization, FP-Rh probe, triplicate | shares compounds with SIAE inh | SIAE FP-Rh activity-based probe | inhibition, % at 9.66 µM | hit rate 13% among 2,300 | AID 1117263, 2014;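 active = mean inhibition of the replicates above the hit cutoff set in the primary screen, cut at about 17% in these data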;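 note: inhibitors lower polarization as more probe stays unbound to SIAE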
Large screens that a line does not name were inactive (follow-up assays come after a bar, where shown). A selection: hits, their analogues and other compounds. The true share with any hit is near 1.5%.

CCOC(=O)[C@]12CCCC=C1N(Cc1cccc3ccccc13)C(=O)[C@H](CC(=O)NCCc1ccccc1OC)C2	SIAE inh 53 (no result: DAGLB inh, HTRA1 inh) | SIAE inh conf inactive
COc1ccc(Nc2cc(C)nc3ccc(OC)cc23)cc1	SIAE inh 19 | SIAE inh conf inactive
Nc1nnc(-c2ccco2)s1	none
NC(=O)c1ncn([C@@H]2O[C@H](C(=O)Nc3ccc(C(=O)N4CCCCC4)cc3)[C@@H](O)[C@H]2O)n1	SIAE inh 18 (no result: DAGLB inh, HTRA1 inh) | SIAE inh conf 18
COc1ccc(CN2C(=O)C(CC(C)C)Nc3ncnc(N4CCN(c5ccccn5)CC4)c32)cc1 (configuration not stated)	SIAE inh 18 | SIAE inh conf inactive
C[C@@H]1CN(C(=O)OC(C)(C)C)CCN1c1ccc(N2CC[C@@H](O)C2)c(C#N)c1	none (no result: DAGLB inh, HTRA1 inh)
CCOC(=O)C1=CCN(S(C)(=O)=O)C1c1ccc(Cl)cc1 (configuration not stated)	none (no result: DAGLB inh, HTRA1 inh)
CCOc1ccccc1NC(=O)N1CCc2ccccc2C1	SIAE inh 18 | SIAE inh conf inactive
Oc1csc(Cc2nc(-c3ccc4ccccc4c3)cs2)n1	none
COCCNC(=O)c1ccc(N2CC3CC(C2)c2cccc(=O)n2C3)c(NC(=O)c2cc(OC)cc(OC)c2)c1 (configuration not stated)	none
Cc1cc(-c2cc(NC(=O)Cc3c[nH]c4ccccc34)ccc2Nc2cccnc2)ccc1F	none (no result: DAGLB inh, HTRA1 inh)
NC(=S)n1[nH]c(-c2ccc([N+](=O)[O-])cc2)c(N=Nc2ccccc2[N+](=O)[O-])c1=O	none
N#Cc1ccc(S(=O)(=O)N2CCCc3nc(-c4ccc(F)cc4)ccc32)cc1	none (no result: DAGLB inh, HTRA1 inh)
COc1ccc(-c2cc(-c3c(O)c(OC)c4occc4c3OC)[nH]n2)cc1	SIAE inh 22 | SIAE inh conf inactive
O=C(c1ccc(F)c(F)c1)N1CCC(Oc2cccnc2)CC1	none (no result: DAGLB inh, HTRA1 inh, TCR-CD3 inh)
COC(=O)C1=C(C)N(Cc2ccccc2C(F)(F)F)C(=NCc2ccc(C(F)(F)F)cc2)NC1CCc1ccccc1 (configuration not stated)	none (no result: DAGLB inh, HTRA1 inh)
COCCNc1nc(NCCOc2ccccc2)c2sc(-c3ccccc3)cc2n1	SIAE inh 22 (no result: DAGLB inh, HTRA1 inh) | SIAE inh conf 21
O=C(O)CCN1CC2([N+](=O)[O-])C=CC(=O)C([N+](=O)[O-])(C1)C2CC(=O)c1ccccc1 (configuration not stated)	SIAE inh 17 | SIAE inh conf inactive
O=C(CSc1nc(=O)n(CCCN2CCOCC2)c2c1CCC2)Nc1ccc([N+](=O)[O-])cc1	SIAE inh 18 | SIAE inh conf inactive
CCCc1nc2ccccc2c(C(=O)OCC(=O)NC2CC2)c1CC	SIAE inh 25 | SIAE inh conf inactive
O=C(O)c1cccc(CN2C(=O)c3ccccc3C2=O)c1	none
C/C(=N\Nc1ccc(Cl)c(C(=O)O)c1)c1ccc2c(c1)OCO2	none
Cc1cc(N2CCN(C(=O)OC(C)(C)C)C[C@@H]2C)ccc1N1CCN(Cc2ccccc2)[C@@H](C)C1	none (no result: DAGLB inh, HTRA1 inh)
COCCN(Cc1ccc(C)cc1)C(=O)[C@H]1O[C@@H](n2ccc(N)nc2=O)[C@H](O)[C@@H]1O	none (no result: DAGLB inh, HTRA1 inh)
O=C(Nc1ccc([N+](=O)[O-])cc1)Nc1ccc(N2CCOCC2)c2nonc12	SIAE inh 19 | SIAE inh conf inactive
CCc1c(C)c2ccc(OCC(N)=O)cc2oc1=O	SIAE inh 24 | SIAE inh conf inactive
C=CCn1c(SCC(C)=O)nc2sc3c(c2c1=O)CCC3	none
CNc1nnc(CSc2nc(C)cc(C)n2)s1	SIAE inh 27 | SIAE inh conf inactive
CCN(CC)CCCn1c2c(c(SCC(=O)Nc3ccccc3Cl)nc1=O)CCC2	SIAE inh 18 | SIAE inh conf inactive
Cc1cccc(Nc2nc(N)nc(N)c2N=O)c1	none
